Experimental data taken from article PMC9975633 (Chinese Herbal Medicines, 2022).

Legend:
[1] = target: P-gp (Homo sapiens, UniProt P08183); assay: Effect of verapamil; format: in vitro ADME; details: 0.1 mg/mL SKE + 100 μmol/L verapamil; Caco-2; Fig. 4
In short: (§1)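 Caco-2 cells were seeded at 1×10^5/cm² on 0.4 µm inserts and grown about 20 d in DMEM with 10% FBS, then used once TEER exceeded 500 Ω·cm². After a 15 min HBSS equilibration, 0.1 mg/mL extract plus 100 µmol/L inhibitor was dosed AP or BL at 37 °C with 50 r/min shaking. Receiver was sampled with replacement and four anthraquinones were quantified by HPLC. Papp came from the slope, ER = Papp(B-A)/Papp(A-B), n=3.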

[2] = test system: rat different intestinal segments; assay: In situ single-pass intestinal perfusion in rats; format: in vivo, Sprague-Dawley rats; details: same tested intestinal segment
In short: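 Male Sprague-Dawley rats (250 ± 50 g) were fasted overnight, anesthetized, and ~10 cm duodenum, jejunum or colon segments were cannulated and flushed with 37 °C saline. Krebs-Ringer perfusate held 22.50 mg/mL extract or matched pure anthraquinones (DMSO <1.0%). Flow was 1 mL/min for 5 min, then 0.2 mL/min for 30 min equilibration. Outflow was collected every 15 min to 120 min and analysed by HPLC. Peff was calculated from gravimetrically corrected volumes and segment length/radius.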

[3] = test system: MRP; assay: Effect of MK-571; format: in vitro ADME, human; details: 0.1 mg/mL SKE + 100 μmol/L MK-571; Caco-2; Fig. 4
In short: as §1

[4] = test system: Caco-2 cell monolayer; assay: Bidirectional transport of SKE and RAI in Caco-2 cell monolayer model; format: in vitro ADME, human; details: Caco-2; for Cumulative transport mass (AP-BL): in SKE 0.025, 0.05, 0.1 mg/mL over time, Fig. 3
[5] = as above; format: in vitro ADME, human; details: human; for efflux ratio at 0.05 mg/mL / efflux ratio at 0.1 mg/mL / efflux ratio at 0.025 mg/mL: Caco-2, ER, ER=Papp(B-A)/Papp(A-B); for Papp A→B at 0.05 mg/mL / Papp A→B at 0.1 mg/mL / Papp A→B at 0.025 mg/mL: Caco-2, Papp(A-B), Caco-2, AP-BL; for Papp A→B at 0.05 mg/mL / Papp A→B at 0.1 mg/mL / Papp A→B at 0.025 mg/mL / Papp B→A at 0.05 mg/mL / Papp B→A at 0.1 mg/mL / Papp B→A at 0.025 mg/mL: mean ± SD, n = 3; for Papp B→A at 0.05 mg/mL / Papp B→A at 0.1 mg/mL / Papp B→A at 0.025 mg/mL: Caco-2, Papp(B-A), Caco-2, BL-AP
[6] = ref Wang, Yang, & Song, 2001; cited from earlier work
[7] = in RAI, contents as in 0.05 mg/mL SKE
[8] = in RAI, contents as in 0.1 mg/mL SKE

P-gp, sequence (P08183 whole entry): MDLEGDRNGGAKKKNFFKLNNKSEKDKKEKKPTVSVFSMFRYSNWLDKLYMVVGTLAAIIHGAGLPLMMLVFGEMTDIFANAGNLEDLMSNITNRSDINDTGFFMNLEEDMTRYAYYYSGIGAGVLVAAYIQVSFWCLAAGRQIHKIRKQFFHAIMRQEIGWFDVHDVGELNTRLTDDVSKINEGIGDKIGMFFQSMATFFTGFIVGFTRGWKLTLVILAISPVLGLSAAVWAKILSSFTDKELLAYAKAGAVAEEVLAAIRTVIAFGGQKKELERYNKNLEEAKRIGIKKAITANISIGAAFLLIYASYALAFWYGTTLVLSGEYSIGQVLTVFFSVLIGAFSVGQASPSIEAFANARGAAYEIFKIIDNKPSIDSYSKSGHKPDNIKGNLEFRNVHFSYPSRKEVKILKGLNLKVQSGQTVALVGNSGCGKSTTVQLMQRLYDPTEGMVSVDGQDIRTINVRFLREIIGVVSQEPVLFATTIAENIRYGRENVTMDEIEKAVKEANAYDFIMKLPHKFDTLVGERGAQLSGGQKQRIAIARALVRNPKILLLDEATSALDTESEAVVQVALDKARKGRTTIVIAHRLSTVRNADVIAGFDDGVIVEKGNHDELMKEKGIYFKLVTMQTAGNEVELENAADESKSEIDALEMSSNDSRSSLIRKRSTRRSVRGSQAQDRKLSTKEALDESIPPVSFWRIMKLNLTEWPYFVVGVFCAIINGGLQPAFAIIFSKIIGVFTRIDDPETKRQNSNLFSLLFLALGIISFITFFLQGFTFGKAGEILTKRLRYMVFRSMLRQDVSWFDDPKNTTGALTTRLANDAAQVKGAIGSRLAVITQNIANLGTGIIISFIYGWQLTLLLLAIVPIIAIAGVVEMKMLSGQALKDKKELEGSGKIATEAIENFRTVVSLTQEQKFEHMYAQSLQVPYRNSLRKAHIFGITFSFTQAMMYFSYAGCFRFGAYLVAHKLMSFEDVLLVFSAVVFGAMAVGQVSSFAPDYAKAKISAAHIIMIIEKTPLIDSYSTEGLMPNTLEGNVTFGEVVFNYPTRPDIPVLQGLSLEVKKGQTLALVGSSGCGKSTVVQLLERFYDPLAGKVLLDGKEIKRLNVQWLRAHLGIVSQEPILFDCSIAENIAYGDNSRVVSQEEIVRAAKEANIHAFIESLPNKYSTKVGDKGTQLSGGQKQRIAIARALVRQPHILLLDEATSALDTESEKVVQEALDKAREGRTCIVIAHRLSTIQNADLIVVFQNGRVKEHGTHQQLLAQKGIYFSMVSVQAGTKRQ

ER after addition of verapamil, compared with SKE group [1] | Peff in RAI compared with SKE [2] | ER after addition of MK571, compared with SKE group [3] | Cumulative transport mass (AP-BL) [4] | efflux ratio at 0.05 mg/mL [5, 7] | efflux ratio at 0.1 mg/mL [5, 8] | efflux ratio at 0.025 mg/mL ([5]; in SKE) | efflux ratio at 0.05 mg/mL ([5]; in SKE, 0.05 mg/mL) | efflux ratio at 0.1 mg/mL ([5]; in SKE, 0.1 mg/mL) | Papp A→B at 0.05 mg/mL [5, 7] [×10⁻⁶ cm/s] | Papp A→B at 0.1 mg/mL [5, 8] [×10⁻⁶ cm/s] | Papp A→B at 0.025 mg/mL ([5]; in SKE) [×10⁻⁶ cm/s] | Papp A→B at 0.05 mg/mL ([5]; in SKE, 0.05 mg/mL) [×10⁻⁶ cm/s] | Papp A→B at 0.1 mg/mL ([5]; in SKE, 0.1 mg/mL) [×10⁻⁶ cm/s] | Papp B→A at 0.05 mg/mL [5, 7] [×10⁻⁶ cm/s] | Papp B→A at 0.1 mg/mL [5, 8] [×10⁻⁶ cm/s] | Papp B→A at 0.025 mg/mL ([5]; in SKE) [×10⁻⁶ cm/s] | Papp B→A at 0.05 mg/mL ([5]; in SKE, 0.05 mg/mL) [×10⁻⁶ cm/s] | Papp B→A at 0.1 mg/mL ([5]; in SKE, 0.1 mg/mL) [×10⁻⁶ cm/s] | SMILES | pKa [6] | other results
decreased | higher than those in SKE | reduced the most | time- and concentration-dependent | 1.75 | 1.66 | 2.22 | 2.02 | 1.61 | 8.99 ± 0.44 | 7.97 ± 1.06 | 6.23 ± 0.86 | 6.87 ± 0.23 | 6.63 ± 0.48 | 15.7 ± 1.05 | 13.2 ± 0.67 | 13.8 ± 0.65 | 13.9 ± 0.86 | 10.7 ± 0.15 | Cc1cc(O)c2c(c1)C(=O)c1cccc(O)c1C2=O [Chrysophanol, chrysophanol] | 8.58 | –
– | lower than that in SKE | – | time- and concentration-dependent | 0.76 | 0.88 | 0.96 | 0.73 | 0.64 | 35 ± 1.72 | 34.2 ± 1.13 | 27.4 ± 1.47 | 28.02 ± 0.14 | 31 ± 2.31 | 26.6 ± 1.03 | 30.1 ± 1.37 | 21 ± 0.4 | 20.5 ± 0.46 | 19.8 ± 0.37 | O=C(O)c1cc(O)c2c(c1)C(=O)c1cccc(O)c1C2=O [Rhein, rhein] | 4.72 | Papp(A-B) as fold of Papp(B-A) ([4]; 0.025 mg/mL SKE): 1.4 fold; Papp(A-B) as fold of Papp(B-A) ([4]; 0.05 mg/mL SKE): 1.6 fold; ER (over all concentrations) ([4]; in RAI, contents as in 0.025-0.1 mg/mL SKE): lower than 1.0; ER (over all concentrations) ([4]; in SKE, 0.025-0.1 mg/mL): lower than 1.0
reduced the most | higher than those in SKE | decreased | time- and concentration-dependent | 1.48 | 1.62 | 1.6 | 1.59 | 1.46 | 7.74 ± 0.61 | 7.31 ± 0.97 | 7.4 ± 0.08 | 6.65 ± 0.16 | 6.24 ± 0.29 | 11.5 ± 0.27 | 11.8 ± 0.66 | 11.9 ± 1.11 | 10.6 ± 0.31 | 9.13 ± 0.42 | Cc1cc(O)c2c(c1)C(=O)c1cc(O)cc(O)c1C2=O [Emodin, emodin] | 5.70 | –
reduced the most | higher than those in SKE | decreased | time- and concentration-dependent | – | – | – | – | – | 15.1 ± 1.54 | 14.3 ± 1.06 | 19.6 ± 2.04 | 19.4 ± 1.47 | 17.6 ± 0.74 | 16.1 ± 1.83 | 17.3 ± 0.79 | 24 ± 0.59 | 23.4 ± 1.56 | 19.4 ± 1.65 | O=C1c2cccc(O)c2C(=O)c2c(O)cc(CO)cc21 [Aloe-emodin, aloe-emodin] | 8.64 | –
